Source: PubChem BioAssay (The Scripps Research Institute Molecular Screening Center)
A selection: hits, their analogues and other compounds. The true share with any hit is near 3%.
5HT1E ag: 5-HT1E (human) receptor agonism. activation, % at 6 µM. 65,000 tested, 0.69% active. CHO 5-HT1E Ga15 NFAT-bla reporter, FRET; 0% DMSO wells, 100% control agonist wells. P28566. AID 574;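 active means activation above a set limit, the screen-wide mean activation plus 3 SD, cut at about 8.5% in these data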;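 further: 100% = positive control agonist at 1 µM giving full maximal response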
S1P1 ag-PAM: activates or potentiates agonism at human S1P1 receptor | 56,000 tested, 0.57% active | P21453 | S1P1 CRE-bla cells, forskolin, beta-lactamase FRET, potentiator mode; S1P1 agonist co-added at EC20, 2 nM; 100% = saturating reference agonist, 0% = basal | activation, % at 9.5 µM;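 active means activation above a cutoff set at the mean activation of all tested compounds plus 3 SD, cut at about 54% in these data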;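 further: forskolin at 4 µM as EC80 and the EC20 agonist is SEW2871; 100% = SEW2871 at its EC100 plus forskolin at EC80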
S1P3 agonist: agonists of human S1P3 receptor. S1P3 NFAT-BLA reporter cells, agonism, FRET ratio; relative to 1 µM S1P, basal subtracted. Q99500. AID 373. 60,000 tested, 0.1% active. activation, % at 4.5 µM;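 active means activation above the screen-wide mean plus 3 SD, cut at about 4.5% in these data, passing the limit was not always enough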
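Benchmarks: high control 1 µM S1P / System: stable CHO line with human S1P3, Gα16, NFAT-BLA reporter / Dosing: single compound concentration, 4.5 µM final / Timing: 4 h compound at 37 °C, 2 h substrate at RT / Measured by: FRET β-lactamase substrate fluorescence, excitation 405 nm, 460/535 nm emission ratio, background-subtracted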
5HT1a antag: 5-HT1a (human) receptor antagonism; P08908; CHO 5-HT1a Ga15 NFAT-bla reporter, antagonist mode; inhibition, % at 10 µM; 62,000 tested, 0.68% active;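 active means inhibition above the mean of all tested compounds plus 3 SD, cut at about 43% in these data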;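 further: receptor stimulated by 5-CT agonist at 100 nM near EC80; beta-lactamase reporter measured by ratiometric fluorescence of a cleavable substrate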
Target sequence (P08908 whole entry, looked up): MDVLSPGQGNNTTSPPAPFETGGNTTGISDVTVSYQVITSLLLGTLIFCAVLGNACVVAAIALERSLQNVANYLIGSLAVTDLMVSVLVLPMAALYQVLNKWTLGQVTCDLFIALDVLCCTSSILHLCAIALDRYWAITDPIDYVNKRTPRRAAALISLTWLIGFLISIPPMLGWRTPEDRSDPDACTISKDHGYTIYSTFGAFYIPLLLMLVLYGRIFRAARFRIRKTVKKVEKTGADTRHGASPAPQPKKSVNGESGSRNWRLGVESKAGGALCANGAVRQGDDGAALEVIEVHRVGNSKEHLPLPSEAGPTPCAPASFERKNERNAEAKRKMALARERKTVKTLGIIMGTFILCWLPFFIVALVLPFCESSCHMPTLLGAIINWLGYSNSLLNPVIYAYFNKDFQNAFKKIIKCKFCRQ
5HT1E antag: antagonists of human 5-HT1E serotonin receptor | 65,000 tested, 0.99% active | AID 571 | inhibition, % at 6 µM | CHO 5-HT1E Ga15 NFAT-bla reporter, FRET, antagonist;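 active means inhibition above a set limit, the mean inhibition across every tested compound plus 3 SD, cut at about 29% in these data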;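 further: signal is the 460 over 535 nm emission ratio of beta-lactamase substrate; 0% = agonist plus DMSO wells and 100% = wells without agonist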
5HT1a ag: activates the human 5-HT1a serotonin receptor; P08908; CHO 5-HT1a Ga15 NFAT-bla reporter, FRET ratio; 0% basal, 100% maximal reference agonist; activation, % at 10 µM; 65,000 tested, 0.56% active; AID 567;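 active means activation above the screen-wide mean activation plus 3 SD, cut at about 19% in these data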;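 further: 0% = DMSO wells and 100% = 5-CT at EC100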
* marks the source's active call; other numbers are inactive results.

What do the screens show for `COc1ccccc1-c1cc(C(F)(F)F)nc(S(=O)(=O)CCCC(=O)N2CCCCC2C)n1` (configuration not stated)?
5HT1E ag: 4.5; S1P1 ag-PAM: 2.9; S1P3 agonist: -0.4; 5HT1a antag: 63.7*; 5HT1E antag: 1.6; 5HT1a ag: 4.5

How did CCN(CC)S(=O)(=O)c1ccc(NC(=O)C(OC)c2ccccc2)cc1 (configuration not stated) do in these assays?
5HT1E ag: 0.0; S1P3 agonist: -1.0; 5HT1a antag: -0.2; 5HT1E antag: -3.9; 5HT1a ag: 0.8

What do the screens show for `CCCCc1ccc(Nc2nc(CCC)cc(=O)[nH]2)cc1`?
5HT1E ag: -0.3; S1P1 ag-PAM: 6.9; S1P3 agonist: -1.7; 5HT1a antag: 44.8*; 5HT1E antag: 5.6; 5HT1a ag: -2.0

What do the screens show for `CC(C)(C)NS(=O)(=O)c1ccc(CCC(=O)N2CCCCC2)cc1`?
5HT1E ag: 0.3; 5HT1a antag: -7.7; 5HT1E antag: -8.4; 5HT1a ag: 1.1

What do the screens show for `COc1ccc(C2C=C(c3ccc(Br)s3)Nc3ncnn32)cc1OC` (configuration not stated)?
5HT1E ag: 0.3; S1P1 ag-PAM: -28.6; S1P3 agonist: 0.0; 5HT1a antag: 33.8; 5HT1E antag: 34.2*; 5HT1a ag: -2.2

What do the screens show for `CCc1nc(NCc2ccco2)c2oc3ccccc3c2n1`?
5HT1E ag: 0.0; 5HT1a antag: 2.2; 5HT1E antag: 34.2*; 5HT1a ag: -1.1

How did COC(=O)c1ccccc1NC(=O)Cn1c(-c2nonc2N)nc2ccccc21 do in these assays?
5HT1E ag: -1.4; S1P1 ag-PAM: 19.8; S1P3 agonist: -1.5; 5HT1a antag: 74.0*; 5HT1E antag: 80.7*; 5HT1a ag: -2.3

Results for C/C=C/Cn1c(SCc2ccc(C)cc2)nc2c1c(=O)[nH]c(=O)n2C ?
5HT1E ag: 1.6; S1P1 ag-PAM: -49.6; S1P3 agonist: -0.7; 5HT1a antag: -1.3; 5HT1E antag: 29.9*; 5HT1a ag: 0.4

Results for O=C(Cn1cccc1)NCc1cccs1 ?
5HT1E ag: -1.1; S1P1 ag-PAM: -13.2; S1P3 agonist: 0.1; 5HT1a antag: 5.8; 5HT1E antag: -0.1; 5HT1a ag: -1.9

Results for CC1=C(C(=O)OC2CCCCCC2)C(c2ccc(C)o2)C2=C(CCCC2=O)N1 (configuration not stated) ?
5HT1E ag: -0.7; S1P1 ag-PAM: -6.3; S1P3 agonist: -1.8; 5HT1a antag: 26.9; 5HT1E antag: 10.4; 5HT1a ag: -2.3

Results for CCCC(c1nnnn1C1CCCCC1)N1CCN(c2ncccn2)CC1 (configuration not stated) ?
5HT1E ag: -0.1; S1P1 ag-PAM: -0.3; S1P3 agonist: -1.1; 5HT1a antag: 8.1; 5HT1E antag: 1.7; 5HT1a ag: 0.9

How did Cc1ccc(-n2c(C)cc(C(=O)CSc3nnnn3C)c2C)cc1 do in these assays?
5HT1E ag: 0.2; S1P1 ag-PAM: 87.0*; S1P3 agonist: -0.1; 5HT1a antag: -3.8; 5HT1E antag: -2.3; 5HT1a ag: -0.8

What do the screens show for `c1ccc2c(c1)CCN(c1ncnc3c1[nH]c1ccccc13)C2`?
5HT1E ag: 0.6; S1P1 ag-PAM: 112.8*; S1P3 agonist: -7.8; 5HT1E antag: 46.4*; 5HT1a ag: 1.5

What do the screens show for `COc1cccc(C2C=C(c3cccs3)Nc3ncnn32)c1OC` (configuration not stated)?
5HT1E ag: -0.5; S1P1 ag-PAM: 9.2; S1P3 agonist: -0.8; 5HT1a antag: 26.3; 5HT1E antag: 29.9*; 5HT1a ag: -4.3

What do the screens show for `CCCCNC(=O)Nc1ccnn1C1CCCCC1`?
5HT1E ag: 0.2; 5HT1a antag: -6.7; 5HT1E antag: 2.9; 5HT1a ag: -0.1

How did Cc1ccc(NCc2nnc(SCC(=O)c3ccccc3)n2Cc2ccco2)c(C)c1 do in these assays?
5HT1E ag: 1.5; 5HT1a antag: 9.7; 5HT1E antag: -19.4; 5HT1a ag: 2.1

What do the screens show for `CC1CCOC2(O1)C(=O)N(CN1CCN(c3ccccc3F)CC1)c1ccccc12` (configuration not stated)?
5HT1E ag: 13.6*; S1P1 ag-PAM: -3.0; S1P3 agonist: -0.5; 5HT1a antag: -5.9; 5HT1E antag: -7.7; 5HT1a ag: 1.9

Results for CCOc1cc(N2CCOCC2)c(OCC)cc1NC(=O)c1cc(-c2ccco2)nc2ccccc12 ?
5HT1E ag: 0.2; 5HT1a antag: 27.1; 5HT1E antag: 50.2*; 5HT1a ag: 2.2

What do the screens show for `CC1CN(C2CCN(S(=O)(=O)c3ccccc3)CC2)CC(C)O1` (configuration not stated)?
5HT1E ag: -0.7; S1P1 ag-PAM: 10.9; S1P3 agonist: -3.5; 5HT1E antag: 52.3*; 5HT1a ag: -0.7

Results for CCn1c(=O)cc(C(=O)OC)sc1=Nc1ccc(F)c(F)c1 ?
5HT1E ag: 0.6; S1P1 ag-PAM: 5.2; S1P3 agonist: -0.1; 5HT1a antag: 5.8; 5HT1E antag: 38.2*; 5HT1a ag: 0.2

How did C=CCOc1nc2c(c(=O)n(C)c(=O)n2C)n1Cc1c(Cl)cccc1Cl do in these assays?
5HT1E ag: -0.7; S1P1 ag-PAM: 9.7; S1P3 agonist: -3.6; 5HT1E antag: 8.3; 5HT1a ag: 3.3

How did CC1(C(=O)O)CCC(C(=O)N2CCOCC2)C1(C)C (configuration not stated) do in these assays?
5HT1E ag: 1.0; S1P1 ag-PAM: -13.7; S1P3 agonist: -0.9; 5HT1a antag: -5.9; 5HT1E antag: -9.0; 5HT1a ag: -2.7

How did CCOC(=O)C1Cc2c([nH]c3ccccc23)C(C)N1 (configuration not stated) do in these assays?
5HT1E ag: 0.2; S1P1 ag-PAM: -5.6; S1P3 agonist: 0.2; 5HT1E antag: 0.1; 5HT1a ag: 0.2

How did c1ccc(Nc2nc(-c3cccs3)cs2)nc1 do in these assays?
5HT1E ag: 0.0; S1P1 ag-PAM: 16.1; S1P3 agonist: -0.1; 5HT1a antag: 23.7; 5HT1E antag: -9.9; 5HT1a ag: -0.3

How did CC(C)CNc1nc2c(c(=O)n(C)c(=O)n2C)n1Cc1cccc(Br)c1 do in these assays?
5HT1E ag: -0.1; S1P1 ag-PAM: -12.1; S1P3 agonist: -3.9; 5HT1E antag: -10.7; 5HT1a ag: -0.8

How did O=C(NCc1ccco1)c1cnc2n(c1=O)CCS2 do in these assays?
5HT1E ag: 0.0; S1P1 ag-PAM: 7.5; S1P3 agonist: -0.9; 5HT1a antag: -11.2; 5HT1E antag: -1.4; 5HT1a ag: 0.2

What do the screens show for `c1ccc(C(Cc2nc(-c3ccncc3)no2)c2ccccc2)cc1`?
5HT1E ag: -0.9; S1P3 agonist: 42.0*; 5HT1a antag: 37.2; 5HT1E antag: 4.4; 5HT1a ag: -0.8
